Laboratory results published in paper PMC4059272 (Journal of Medicinal Chemistry, 2014).

Columns and labels:
MCF-7:WS8 cells [1] = experiment: DNA quantification growth assay, compounds alone; assay type: cell-based, human; conditions: for estrogenic properties on cell growth: MCF-7:WS8, compounds alone, concentration range 10^–12–10^–6 M
pS2 gene = experiment: RT-PCR of estrogen-responsive gene pS2 in MCF-7:WS8 cells; assay type: cell-based, human; conditions: MCF-7:WS8, 48 h; E2 at 10^–10 M, other compounds at 10^–6 M
In short: (§1)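 MCF-7:WS8 cells kept in phenol-red RPMI 1640 with 10% FBS, glutamine, nonessential amino acids and 6 ng/mL insulin at 37 °C, 5% CO2. Cells were estrogen-starved 3 days, seeded at 300 000 cells/well the day before, and treated 48 h. RNA was taken in Trizol and run as SYBR green real-time PCR with 36B4 as reference.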

GREB1 gene = experiment: RT-PCR of estrogen-responsive gene GREB1 in MCF-7:WS8 cells; assay type: cell-based, human; conditions: MCF-7:WS8, 48 h; E2 at 10^–10 M, other compounds at 10^–6 M
In short: as §1

prolactin gene (Prl) = experiment: RT-PCR of prolactin; assay type: cell-based, rat; conditions: GH3 cells, top concentration of 10^–6 M, with 1 nM E2
PgR gene = experiment: RT-PCR of estrogen-responsive gene PgR in MCF-7:WS8 cells; assay type: cell-based, human; conditions: MCF-7:WS8, 48 h; E2 at 10^–10 M, other compounds at 10^–6 M
In short: as §1

ERα = molecular target: T1, ERα (Homo sapiens, UniProt P03372); experiment: Immunoblotting of ERα protein levels in MCF-7:WS8 cells; assay type: cell-based; conditions: for regulation of ERα protein levels: MCF-7:WS8, 24 h treatment
T1 sequence (P03372 1-595): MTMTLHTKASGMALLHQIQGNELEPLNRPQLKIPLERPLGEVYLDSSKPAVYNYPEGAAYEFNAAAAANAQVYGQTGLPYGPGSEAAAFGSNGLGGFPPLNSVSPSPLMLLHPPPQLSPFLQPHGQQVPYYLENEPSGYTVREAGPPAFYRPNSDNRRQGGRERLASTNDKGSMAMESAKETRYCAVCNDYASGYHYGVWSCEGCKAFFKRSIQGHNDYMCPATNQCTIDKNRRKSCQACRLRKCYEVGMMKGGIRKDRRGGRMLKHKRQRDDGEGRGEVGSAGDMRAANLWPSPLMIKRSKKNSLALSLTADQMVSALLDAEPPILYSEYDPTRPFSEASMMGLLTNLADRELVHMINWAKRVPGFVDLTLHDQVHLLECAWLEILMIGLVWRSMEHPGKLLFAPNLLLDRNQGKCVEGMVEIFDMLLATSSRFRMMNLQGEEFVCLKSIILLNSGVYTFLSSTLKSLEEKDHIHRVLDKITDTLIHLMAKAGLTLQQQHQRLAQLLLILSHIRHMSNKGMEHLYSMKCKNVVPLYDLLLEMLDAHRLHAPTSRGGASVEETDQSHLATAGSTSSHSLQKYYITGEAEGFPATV

MCF-7:WS8 cells [2] = experiment: DNA based growth assay, combination treatments with 10^–10 M E2; assay type: cell-based, human; conditions: for inhibition of 10^–10 M E2-induced growth: MCF-7:WS8, at 10^–6 M

SMILES	estrogenic properties on cell growth (MCF-7:WS8 cells [1])	effect on pS2 mRNA expression (pS2 gene)	effect on GREB1 mRNA expression (GREB1 gene)	inhibition of 1 nM E2-induced Prl gene up-regulation (prolactin gene (Prl))	partial agonist growth level, % max of E2 curve (MCF-7:WS8 cells [1]; MCF-7:WS8, over the range 10^–12–10^–9 M) [%]	effect on PgR mRNA expression (PgR gene)	regulation of ERα protein levels (ERα)	reduction (down-regulation) of ERα level by densitometry (ERα; MCF-7:WS8, 24 h, E2 at 1 nM)	inhibition of 10^–10 M E2-induced growth (MCF-7:WS8 cells [2])	inhibition of E2-stimulated cell growth at top concentration (MCF-7:WS8 cells [2]; MCF-7:WS8, 10^–6 M compound with 10^–10 M E2)
CCOc1ccc2c(c1)CCCC(c1ccccc1)=C2c1ccc(OCCN(C)C)cc1 [ZFR4OHT]	no estrogenic properties	no significant effect	no significant effect	completely inhibit						
CCC(=C(c1ccc(O)cc1)c1ccc(O)cc1)c1ccccc1 [BPTPE]		partial estrogenic effect	partial estrogenic effect		50	partial estrogenic effect	up-regulated the protein levels			
C[C@]12CC[C@@H]3c4ccc(O)cc4C[C@@H](CCCCCCCCC[S+]([O-])CCCC(F)(F)C(F)(F)F)[C@H]3[C@@H]1CC[C@@H]2O (stereo partly drawn) [Fulvestrant]								more than 90%		
CCC(=C(c1ccc(O)cc1)c1ccc(O)cc1)c1ccc(O)cc1 [3OHTPE]		partial estrogenic effect	partial estrogenic effect			partial estrogenic effect	up-regulated the protein levels			
CCC(=C(c1ccc(O)cc1)c1ccc(OCCN(C)C)cc1)c1ccccc1 [4OHT, 4-hydroxytamoxifen]	no estrogenic properties	no significant effect	no significant effect	completely inhibit					completely	
CN(C)CCOc1ccc2c(c1)CCCC(c1ccccc1)=C2c1ccc(O)cc1 [EFR4OHT]		induce expression	induce expression			induce expression				
C[C@]12CC[C@@H]3c4ccc(O)cc4CC[C@H]3[C@@H]1CC[C@@H]2O [E2, 17β-estradiol]		induced expression	induced expression			induced expression				
CNCCOc1ccc2c(c1)CCCC(c1ccccc1)=C2c1ccc(O)cc1 [EFREndox, 4-(3-(2-(Methylamino)ethoxy)-8-phenyl-6,7-dihydro-5H-benzocyclohepten-9-yl)phenol]		induce expression	induce expression			induce expression				about 10%
CNCCOc1ccc(C2=C(c3ccccc3)CCCc3cc(O)ccc32)cc1 [ZFREndox, 9-(4-(2-(Methylamino)ethoxy)phenyl)-8-phenyl-6,7-dihydro-5H-benzocyclohepten-3-ol]	no estrogenic properties	no significant effect	no significant effect	completely inhibit						
CC/C(=C(\c1ccc(O)cc1)c1ccc(OCCNC)cc1)c1ccccc1 [Endoxifen, 4-hydroxy-N-desmethyltamoxifen]	no estrogenic properties						up-regulation		completely	
